Measured values as given in ChEMBL document CHEMBL1134834, “Quinoxalinylethylpyridylthioureas (QXPTs) as potent non-nucleoside HIV-1 reverse transcriptase (RT) inhibitors. Further SAR studies and identification of a novel orally bioavailable hydrazine-based antiviral agent” (J Med Chem, 2001).

How the values were obtained:
NIH3T3 = assay: Cytotoxicity on 3T3 fibroblasts (3T3F) murine cell line (O.D.=0.131+/-0.014); type: functional; conditions: Mus musculus, read-out: TC50 (the source's name)
CEM-SS [1] = assay: Concentration which produces a 50% survival of HIV-1 infected cells relative to uninfected control CEM-SS cells (in vitro anti-HIV activity); type: functional, cell-based; conditions: Homo sapiens
Outline: (§1)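 CEM-SS T4 lymphocytes infected with wild-type HIV-1. Protection from virus-induced cell death is scored against an AZT-treated positive control run under identical conditions. […] SI = IC50/EC50.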

CEM-SS [2] = assay: Concentration which results in 50% survival of uninfected untreated control CEM-SS cells (cytotoxicity of the compound); type: functional, cell-based; conditions: Homo sapiens, read-out: IC50 (the source's name)
C8166 = assay: Concentration which results in 50% survival of uninfected untreated control C8166 cells (cytotoxicity of the compound); type: functional, cell-based; conditions: Homo sapiens
Outline: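 Toxicity in uninfected C8166 cells by MTT reduction to formazan, read spectrophotometrically.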

[3] = test system: Human immunodeficiency virus 1; assay: Concentration which produces a 50% survival of HIV-1 infected cells relative to uninfected control C8166 cells; type: functional, organism-based; conditions: Human immunodeficiency virus 1, C8166
Daudi = assay: Cytotoxicity on Daudi Human(DH) cell line (O.D.=0.129+/-0.018); type: functional; conditions: read-out: TC50 (the source's name)
Mus musculus = organism: Mus musculus; assay: Cytotoxicity on NSO murine cell line (O.D.=0.125+/-0.015); type: functional; conditions: read-out: TC50 (the source's name)
[4] = biological target: T1, Human immunodeficiency virus type 1 reverse transcriptase (Human immunodeficiency virus 1, UniProt Q72547); assay: Inhibition of HIV-1 Mutant HIV-1 RT enzymes containing the single amino acid substitution […]
[5] = biological target: Human immunodeficiency virus type 1 reverse transcriptase (Human immunodeficiency virus 1, UniProt Q72547, V106A); assay: Inhibition of HIV-1 Mutant HIV-1 RT enzymes containing the single amino acid substitution V106A
[6] = biological target: Human immunodeficiency virus type 1 reverse transcriptase (Human immunodeficiency virus 1, UniProt Q72547, Y181I); assay: Inhibition of HIV-1 Mutant HIV-1 RT enzymes containing the single amino acid substitution Y181I
[7] = biological target: Human immunodeficiency virus type 1 reverse transcriptase (Human immunodeficiency virus 1, UniProt Q72547, Y188L); assay: Inhibition of HIV-1 Mutant HIV-1 RT enzymes containing the single amino acid substitution Y188L
[8] = biological target: T1, Human immunodeficiency virus type 1 reverse transcriptase; assay: Inhibition of HIV-1 wild-type RT
[9] = Selectivity index was determined in C8166 cells; type: functional
Outline: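 C8166 CD4+ T-cell line (HTLV-I genome, only tat expressed) acutely infected with lymphocytotropic HIV-1 IIIB. […] Read-out is HIV-p24 antigen in supernatants. AZT positive control was run at the same time. SI = IC50/EC50.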

[10] = Selectivity index was determined in CEM-SS cells; type: functional; outline: as §1
[11] = (§2) Cytotoxicity on normal human lymphocytes(HL) (O.D.=0.114+/-0.01); conditions: read-out: TC50 (the source's name)
[12] = biological target: Human immunodeficiency virus type 1 reverse transcriptase (Human immunodeficiency virus 1, UniProt Q72547, K103N); assay: Inhibition of HIV-1 Mutant HIV-1 RT enzymes containing the single amino acid substitution K103N
[13] = as §2; type: functional; conditions: read-out: TC50 (the source's name)
[14] = Selectivity index was (IC50/EC50) determined in C8166 cells; type: functional
[15] = Selectivity index (IC50/EC50) was determined in CEM-SS cells; type: functional
Outline: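 CEM-SS (T4 lymphocyte) cells infected with wild-type HIV-1 were scored for protection from virus-induced cell death. […] SI = IC50/EC50. An AZT-treated positive control was run in parallel under identical conditions.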

SMILES | CC50 (NIH3T3) | EC50 (CEM-SS [1]) | CC50 (CEM-SS [2]) | IC50 (C8166) | EC50 [3] | CC50 (Daudi) | CC50 (Mus musculus) | Ki [4] | Ki [5] | Ki [6] | Ki [7] | Ki [8] | SI [9] | SI [10] | CC50 [11] | Ki [12] | CC50 [13] | SI [14] | SI [15]
O=c1c2cccn2c2c(F)cccc2n1CCNC(=S)Nc1ccc(Br)cn1 | 500 µM | 0.0019 µM | > 2 µM | 21 µM | 0.2 µM | 510 µM | 520 µM | 0.8 µM | 0.06 µM | 0.9 µM | 0.2 µM | 0.04 µM | 105 | >110 | 510 µM | 0.4 µM | – | – | –
Fc1cccc2c1nc(OCCNC(=S)Nc1ccc(Br)cn1)c1cccn12 | > 1000 µM | 0.0029 µM | > 2 µM | 125 µM | 0.02 µM | > 1000 µM | > 1000 µM | 0.15 µM | 0.029 µM | 0.3 µM | 0.7 µM | 0.058 µM | – | – | – | 0.35 µM | > 1000 µM | 6250 | >690
